Assay results taken from paper PMC4390023 (The British journal of nutrition, 2013).
Entries after “also recorded” stand apart in the source; their conditions may differ.

Assays:
RARα = conditions: cited from earlier work
RARβ = conditions: cited from earlier work
RARγ = conditions: cited from earlier work
[1] = cited from earlier work; for Estimates of bioactivity in rats, that of ROH: ref estimates of the 1950's
Study 1 growth assay = assay type: in vivo, rat; conditions: for Bioactivity compared with retinol: from body weights and area-under-the-response curves, equimolar 50 nmol/d; for Area-under-the growth curve, difference from control / Bioactivity from area-under-the growth curve, % of retinol / Bioactivity from final body weight, % of retinol / Final body weight / Area-under-the growth curve: rats, 50 nmol/d for 5 weeks; for Bioactivity from area-under-the growth curve, % of retinol: control subtracted, relative to retinol group; for Bioactivity from final body weight, % of retinol: difference from control relative to retinol group; for Final body weight / Area-under-the growth curve: mean, n 10; for Area-under-the growth curve: trapezoidal
Outline: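 Weanling (21-d) male Sprague Dawley rats (n 40) were fed a vitamin A-deficient diet and weighed daily. At week 9 they were split into four weight-matched groups (n 10) and given 50 nmol/d oral retinoid acetate in 100 µl cottonseed oil, or vehicle alone. Rats were killed 5 weeks after dosing began. Body-weight AUC was by trapezoidal approximation, and bioactivity from ending weights versus the retinol group. ANOVA; means (SD).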

retinol transporter = conditions: cited from earlier work
[2] = rats maintained on DR; cited from earlier work
[3] = Study 1 tissue and serum ROH, αR and DR by HPLC; assay type: in vivo, rat; conditions: for Lung ROH concentration / Spleen ROH concentration: rats, 50 nmol/d oral, 5 weeks, mean, n 10
[4] = high doses given to dams; not to the extent of retinoic acid alone; cited from earlier work
[5] = Study 2 interaction study: graded αR with 70 nmol ROH/d, serum and liver; assay type: in vivo, rat; conditions: for Liver αR / Total dose liver retention: 3 weeks
Outline: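 Each received oral daily 70 nmol reference retinoid plus 0, 17.5, 35 or 70 nmol test retinoid (as acetate) in 100 µl cottonseed oil. Rats were killed after 3 weeks. Serum and saponified liver were run on isocratic C18 HPLC-UV in acetonitrile:water 87.5:12.5 with 10 mM ammonium acetate. ANOVA; means (SD).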

[6] = Study 3 toxicity study: serum chemistry panel and liver histology; assay type: in vivo, rat; conditions: 3.5 µmol/d for 21 d; for Hepatotoxicity: rats killed 1, 8 and 15 d after the last dose
[7] = in vitro and in vivo models; cited from earlier work
apo-RBP = conditions: cited from earlier work
[8] = Study 3 retinol and α-retinol in liver, kidney and serum after the final dose; assay type: in vivo, rat; conditions: for Liver αR: 3.5 µmol/day for 21 days, n 5
[9] = given intraperitoneally; cited from earlier work

## CC1=C(/C=C/C(C)=C/C=C/C(C)=C/C(=O)O)C(C)(C)CC=C1 [3,4-Didehydroretinoic acid]
RARα
  Affinity for RARα: same affinity as retinoic acid
RARβ
  Affinity for RARβ: same affinity as retinoic acid
RARγ
  Affinity for RARγ: same affinity as retinoic acid

## CC1=C(/C=C/C(C)=C/C=C/C(C)=C/CO)C(C)(C)CC=C1 [3,4-Didehydroretinol, 3,4-didehydroretinol]
[1]
  Biological activity compared with ROH: 40%
  Estimates of bioactivity in rats, that of ROH: 40%
Study 1 growth assay
  Bioactivity compared with retinol: 120–130%
  Area-under-the growth curve, difference from control: 1000
  Bioactivity from area-under-the growth curve, % of retinol: 127%
  Bioactivity from final body weight, % of retinol: 119%
  Final body weight: 560 g
  Area-under-the growth curve: 1867 g·days
Retinol transporter
  Rate of carriage by the retinol transporter from the intestine: at the same rate as ROH
[2]
  Retina integrity: normal retina integrity
[3]
  Lung ROH concentration: not detected
  Spleen ROH concentration: not detected
[3]; study 1
  Serum DR in DR-dosed rats, times less than serum ROH in ROH-dosed rats: 2.6 times

## CC(=O)OC/C=C(C)/C=C/C=C(C)/C=C/C1=C(C)C=CCC1(C)C [3,4-didehydroretinyl acetate]
[4]
  Terata in fetuses: caused terata in fetuses

## CC1=C(/C=C/C(C)=C/C=C/C(C)=C/CO)C(C)(C)CCC1 [Retinol, retinol, reference compound]
Study 1 growth assay
  Area-under-the growth curve, difference from control: 787
  Bioactivity from area-under-the growth curve, % of retinol: 100%
  Bioactivity from final body weight, % of retinol: 100%
  Final body weight: 546 g
  Area-under-the growth curve: 1654 g·days
[3]; study 1
  Kidney ROH relative to liver ROH: 7 times
[3]; study 1, ROH group
  Liver reserves, times less than deficiency cut-off (<70 nmol ROH/g liver): 14 times

## CC(=O)OC/C=C(C)/C=C/C=C(C)/C=C/C1=C(C)CCCC1(C)C [retinyl acetate, reference compound]
[4]
  Terata in fetuses: caused terata in fetuses

## CC1=CCCC(C)(C)C1/C=C/C(C)=C/C=C/C(C)=C/CO (stereo not drawn) [α-Retinol, α-retinol]
[1]
  Activity relative to retinol (ROH), growth-promoting activity in rats: 2.1%
  Bioactivity: 2.6%
  Estimates of bioactivity in rats, that of ROH: 2%
[1]; rat growth and liver storage bioassays
  Biopotency versus US Pharmacopeia Vitamin A Reference Standard: approximately 2%
[1]; ref previous reports
  Biopotency of all-trans-retinyl acetate: 2%
[5]; 17.5 nmol αR/d + 70 nmol ROH/d
  Liver αR: 262 (SD 34) nmol/liver
  Total dose liver retention: 71.3%
[5]; 35 nmol αR/d + 70 nmol ROH/d
  Liver αR: 449 (SD 23) nmol/liver
  Total dose liver retention: 61.1%
[5]; 70 nmol αR/d + 70 nmol ROH/d
  Liver αR: 893 (SD 138) nmol/liver
  Total dose liver retention: 60.7%
[5]; study 2, 17.5-70 nmol αR/d + 70 nmol ROH/d
  Serum αR: undetectable
[5]; study 2, with 70 nmol ROH/d
  Cumulative αR doses recovered in the liver: 61–71%
Study 1 growth assay; classic growth assay, 50 nmol/d
  Growth rate relative to ROH: about 50%
Study 1 growth assay
  Bioactivity compared with retinol: 40–50%
  Area-under-the growth curve, difference from control: 298
  Final body weight: 508 g
  Area-under-the growth curve: 1165 g·days
[6]
  Toxicity compared with control rats: No toxicity was evident
  Hepatotoxicity: no hepatotoxicity occurred
[6]; liver sections, hematoxylin and eosin
  Stellate cell hypertrophy: No stellate cell hypertrophy was detected
[7]
  Induction of signs of hypervitaminosis A: very effective at inducing signs of hypervitaminosis A
apo-RBP
  Binding in vitro with apo-RBP: failed to bind
[8]; at αR concentrations >1.7 µmol/g liver
  α-Retinyl esters circulating in the blood, share of total retinol: > 10%
[3]
  Lung ROH concentration: not detected
  Spleen ROH concentration: not detected
[3]; study 1, ROH not made available
  Cumulative αR doses recovered in the liver: 0.3%
[3]; study 1, rats fed 50 nmol/d
  Serum ROH concentration: ≤ 0.10 µmol/L

## CC(=O)OC/C=C(C)/C=C/C=C(C)/C=C/C1C(C)=CCCC1(C)C (stereo not drawn) [α-retinyl acetate]
[9]
  Growth of hamsters: sustains growth of hamsters
[6]
  Hepatotoxicity: No hepatic toxicity was observed; also recorded: No hepatotoxicity was noted
[8]; day 1 after final dose
  Liver αR: 2300 nmol/g
[8]; day 8 after final dose
  Liver αR: 1750 nmol/g
[8]; day 15 after final dose
  Liver αR: 1770 nmol/g
